Structures are written as SMILES. Bounds are passed on as bounds.

Common to all, as to type: cell-based
In assay [1] the target is T1, Peroxisome proliferator-activated receptor alpha (Homo sapiens, UniProt Q07869).
T1 sequence (Q07869 whole entry): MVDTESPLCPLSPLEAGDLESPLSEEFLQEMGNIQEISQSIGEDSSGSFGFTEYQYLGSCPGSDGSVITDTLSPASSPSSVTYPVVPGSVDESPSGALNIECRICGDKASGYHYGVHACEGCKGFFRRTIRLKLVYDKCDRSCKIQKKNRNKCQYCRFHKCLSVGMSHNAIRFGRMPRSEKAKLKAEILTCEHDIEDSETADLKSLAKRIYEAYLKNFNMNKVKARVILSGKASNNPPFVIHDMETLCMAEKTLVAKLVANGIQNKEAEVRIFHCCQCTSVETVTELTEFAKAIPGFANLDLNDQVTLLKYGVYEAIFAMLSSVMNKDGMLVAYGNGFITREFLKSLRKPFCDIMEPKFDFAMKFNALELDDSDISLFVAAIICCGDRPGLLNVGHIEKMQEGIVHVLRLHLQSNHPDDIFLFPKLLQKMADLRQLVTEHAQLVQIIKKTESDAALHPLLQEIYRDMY
Briefly: Transactivation of human PPARalpha expressed in monkey CV-1 cells coexpressing TK-PPRE-Luc after 24 hrs by luciferase reporter gene assay. For orientation: A reporter such as luciferase makes a cellular process visible.

For assay [2], the target named is T2, Peroxisome proliferator-activated receptor gamma (Homo sapiens, UniProt P37231).
T2 sequence (P37231 whole entry): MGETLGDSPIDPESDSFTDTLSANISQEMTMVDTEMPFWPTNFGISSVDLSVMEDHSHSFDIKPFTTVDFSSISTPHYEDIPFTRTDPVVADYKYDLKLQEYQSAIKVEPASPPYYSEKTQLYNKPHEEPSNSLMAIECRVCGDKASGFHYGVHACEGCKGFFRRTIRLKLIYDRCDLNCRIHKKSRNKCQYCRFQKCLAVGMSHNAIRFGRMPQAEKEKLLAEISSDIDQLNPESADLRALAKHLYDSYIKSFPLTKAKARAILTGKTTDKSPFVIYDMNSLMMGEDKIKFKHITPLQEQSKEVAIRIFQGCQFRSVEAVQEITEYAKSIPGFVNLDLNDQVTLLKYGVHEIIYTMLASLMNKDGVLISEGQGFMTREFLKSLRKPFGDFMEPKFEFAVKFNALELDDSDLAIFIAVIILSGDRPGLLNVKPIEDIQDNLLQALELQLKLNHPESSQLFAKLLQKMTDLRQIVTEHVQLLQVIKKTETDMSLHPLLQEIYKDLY
Briefly: Transactivation of human PPARgamma expressed in monkey CV-1 cells coexpressing TK-PPRE-Luc after 24 hrs by luciferase reporter gene assay.

Assay [3] addresses T3, Peroxisome proliferator-activated receptor delta (Homo sapiens, UniProt Q03181).
T3 sequence (Q03181 whole entry): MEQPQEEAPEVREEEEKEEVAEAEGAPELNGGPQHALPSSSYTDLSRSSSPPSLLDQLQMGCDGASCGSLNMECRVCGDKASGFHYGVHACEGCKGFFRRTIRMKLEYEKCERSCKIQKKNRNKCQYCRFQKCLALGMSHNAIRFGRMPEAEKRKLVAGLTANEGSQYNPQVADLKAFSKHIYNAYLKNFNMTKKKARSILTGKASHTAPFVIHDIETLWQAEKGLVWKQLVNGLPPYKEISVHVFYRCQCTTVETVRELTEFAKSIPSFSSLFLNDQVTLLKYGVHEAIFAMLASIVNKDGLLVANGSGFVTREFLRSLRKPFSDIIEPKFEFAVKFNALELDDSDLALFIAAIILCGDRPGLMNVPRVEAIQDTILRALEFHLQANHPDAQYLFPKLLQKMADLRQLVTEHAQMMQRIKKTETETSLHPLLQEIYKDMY
Briefly: Transactivation of human PPARdelta expressed in monkey CV-1 cells coexpressing TK-PPRE-Luc after 24 hrs by luciferase reporter gene assay. The method, boiled down:
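Agonist activity tested in transiently transfected CV-1 cells by reporter assay. EC50 is the molar concentration giving 50% of the maximal reporter activity.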

For `Cc1cc(SC(Cc2cc(C(F)(F)F)ccc2F)c2ccc(-c3ccc(F)cc3)cc2)ccc1OCC(=O)O` (stereo not drawn), the EC50 in assay [1] was > 10000 nM; in assay [2], > 10000 nM; in assay [3] it was 38 nM.
In the case of `Cc1cc(SC(Cc2cc(F)c(F)c(F)c2)c2ccc(-c3ccc(C(F)(F)F)cc3)nc2)ccc1OCC(=O)O` (stereo not drawn), the EC50 was > 10000 nM in assay [1], > 10000 nM in assay [2] and 56 nM in assay [3].
Take `Cc1cc(SC(Cc2ccccc2)c2ccc(-c3cccc(C(F)(F)F)c3)cc2)ccc1OCC(=O)O` (stereo not drawn): the 50% effective concentration (EC50) in assay [1] is > 10000 nM; in assay [2] it was > 10000 nM; in assay [3] it was 18 nM.
For `Cc1cc(SC(Cc2cc(Cl)ccc2F)c2ccc(-c3cc(F)c(F)c(F)c3)cc2)ccc1OCC(=O)O` (stereo not drawn), the EC50 is > 10000 nM in assay [1], > 10000 nM in assay [2] and 6.9 nM in assay [3].
Consider `Cc1cc(SC(Cc2cc(Cl)ccc2Cl)c2ccc(-c3cc(F)c(F)c(F)c3)cc2)ccc1OCC(=O)O` (stereo not drawn), for which the EC50 in assay [1] was > 10000 nM; in assay [2] it was > 10000 nM; in assay [3] it was 9.5 nM.
On to `Cc1cc(SC(Cc2cc(F)ccc2F)c2ccc(-c3cc(F)c(F)c(F)c3)cc2)ccc1OCC(=O)O` (stereo not drawn), for which the EC50 is > 10000 nM in assay [1], > 10000 nM in assay [2] and 6.3 nM in assay [3].
In the case of `Cc1cc(SC(Cc2cc(C(F)(F)F)ccc2F)c2ccc(-c3ccccc3)cc2)ccc1OCC(=O)O` (stereo not drawn), the EC50 is > 10000 nM in assay [1], > 10000 nM in assay [2] and 10 nM in assay [3].
`Cc1cc(S[C@@H](Cc2ccccc2)c2ccc(-c3ccc(C(F)(F)F)cc3)cc2)ccc1OCC(=O)O` had an EC50 in assay [3] of 6.1 nM.
On to `Cc1cc(SC(Cc2ccccc2)c2ccc(-c3cc(F)c(F)c(F)c3)cc2)ccc1OCC(=O)O` (stereo not drawn), for which the values for the half-maximal effective concentration (EC50) in assay [1], in assay [2] and in assay [3] were > 10000 nM, > 10000 nM and 4.5 nM, respectively.
Turning to `Cc1cc(S[C@H](Cc2ccccc2)c2ccc(-c3ccc(C(F)(F)F)cc3)cc2)ccc1OCC(=O)O`, a half-maximal response in assay [3] (EC50) required 0.7 nM.
Take `Cc1cc(SC(Cc2cc(F)ccc2F)c2ccc(-c3ccc(F)cc3)cc2)ccc1OCC(=O)O` (stereo not drawn): the EC50 was > 10000 nM in assay [1], > 10000 nM in assay [2] and 4 nM in assay [3].
With `Cc1cc(SC(Cc2cc(F)c(F)c(F)c2)c2ccc(-c3ccccc3)cc2)ccc1OCC(=O)O` (stereo not drawn), the results for the EC50 in assay [1], in assay [2] and in assay [3] were > 10000 nM, > 10000 nM and 86 nM, respectively.
For `Cc1cc(SC(Cc2ccccc2)c2ccc(-c3ccc(F)cc3)cc2)ccc1OCC(=O)O` (stereo not drawn), the EC50 in assay [1] is > 10000 nM; in assay [2], > 10000 nM; in assay [3], 7 nM.
Take `Cc1cc(SC(Cc2cc(F)c(F)c(F)c2)c2ccc(-c3ccc(F)cc3)cc2)ccc1OCC(=O)O` (stereo not drawn): the EC50 in assay [1] is > 10000 nM; in assay [2], > 10000 nM; in assay [3], 65 nM.
As for `Cc1cc(SC(Cc2cc(C(F)(F)F)ccc2F)c2ccc(-c3cccc(C(F)(F)F)c3)cc2)ccc1OCC(=O)O` (stereo not drawn), the EC50 in assay [1] was > 10000 nM; in assay [2] it was > 10000 nM; in assay [3], 5.8 nM.
Take `Cc1cc(SC(Cc2ccccc2)c2ccc(-c3ccc(C(F)(F)F)cc3)nc2)ccc1OCC(=O)O` (stereo not drawn): the concentration giving a half-maximal response (EC50) in assay [1] and in assay [2] was > 10000 nM each time.
For the compound `Cc1cc(SC(Cc2cc(Cl)ccc2F)c2ccc(-c3ccccc3)cc2)ccc1OCC(=O)O` (stereo not drawn), the EC50 in assay [1] is > 10000 nM; in assay [2], > 10000 nM; in assay [3] it was 26 nM.
For the compound `Cc1cc(SC(Cc2cc(F)c(F)c(F)c2)c2ccc(-c3cccc(C(F)(F)F)c3)cc2)ccc1OCC(=O)O` (stereo not drawn), the EC50 in assay [1] is > 10000 nM; in assay [2] it was > 10000 nM; in assay [3] it was 12 nM.
For the compound `Cc1cc(SC(Cc2cc(F)ccc2F)c2ccc(-c3cccc(C(F)(F)F)c3)cc2)ccc1OCC(=O)O` (stereo not drawn), the half-maximal effective concentration (EC50) in assay [1] is > 10000 nM; in assay [2], > 10000 nM; in assay [3], 9.1 nM.
Turning to `Cc1cc(SC(Cc2cc(Cl)ccc2F)c2ccc(-c3ccc(F)cc3)cc2)ccc1OCC(=O)O` (stereo not drawn), the concentration for a half-maximal effect (EC50) was > 10000 nM in assay [1], > 10000 nM in assay [2] and 25 nM in assay [3].
Regarding `Cc1cc(SC(Cc2cc(Cl)ccc2F)c2ccc(-c3cccc(C(F)(F)F)c3)cc2)ccc1OCC(=O)O` (stereo not drawn), the half-maximal effective concentration (EC50) in assay [1] is > 10000 nM; in assay [2] it was > 10000 nM; in assay [3], 5.3 nM.

Usually EC50 stands for the concentration giving half of the maximal effect.
